What was measured:
Stromelysin-1 = Stromelysin-1 (Homo sapiens, UniProt P08254); test: Inhibition of matrix metalloprotease-3 (MMP-3), stromelysin-1
Method in brief: (§1)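 Recombinant human enzymes (MMP-1, MMP-2, MMP-3) were used as the source for the inhibition measurements.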

Interstitial collagenase = target: T1, Interstitial collagenase (Homo sapiens, UniProt P03956); test: Inhibition of matrix metalloprotease-1 (MMP-1), fibroblast collagenase.; method in brief: as §1
T1 sequence (P03956 whole entry): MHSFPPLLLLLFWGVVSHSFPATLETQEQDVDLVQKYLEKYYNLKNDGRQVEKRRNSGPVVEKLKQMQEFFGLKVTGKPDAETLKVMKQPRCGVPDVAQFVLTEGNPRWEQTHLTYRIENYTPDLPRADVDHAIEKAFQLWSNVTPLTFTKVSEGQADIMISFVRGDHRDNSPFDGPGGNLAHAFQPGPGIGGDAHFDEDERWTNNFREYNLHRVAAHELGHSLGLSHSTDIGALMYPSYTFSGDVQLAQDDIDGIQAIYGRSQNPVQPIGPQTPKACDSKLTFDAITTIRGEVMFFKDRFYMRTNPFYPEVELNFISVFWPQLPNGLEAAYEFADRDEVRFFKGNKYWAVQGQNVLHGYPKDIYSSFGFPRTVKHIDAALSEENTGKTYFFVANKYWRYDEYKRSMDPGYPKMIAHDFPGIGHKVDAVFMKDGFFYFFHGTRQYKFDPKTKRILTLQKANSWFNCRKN

[1] = target: 72 kDa type IV collagenase (Homo sapiens, UniProt P08253); test: Inhibition of matrix metalloprotease-2 (MMP-2), gelatinase-A; method in brief: as §1
Chain of 72 kDa type IV collagenase (P08253 whole entry): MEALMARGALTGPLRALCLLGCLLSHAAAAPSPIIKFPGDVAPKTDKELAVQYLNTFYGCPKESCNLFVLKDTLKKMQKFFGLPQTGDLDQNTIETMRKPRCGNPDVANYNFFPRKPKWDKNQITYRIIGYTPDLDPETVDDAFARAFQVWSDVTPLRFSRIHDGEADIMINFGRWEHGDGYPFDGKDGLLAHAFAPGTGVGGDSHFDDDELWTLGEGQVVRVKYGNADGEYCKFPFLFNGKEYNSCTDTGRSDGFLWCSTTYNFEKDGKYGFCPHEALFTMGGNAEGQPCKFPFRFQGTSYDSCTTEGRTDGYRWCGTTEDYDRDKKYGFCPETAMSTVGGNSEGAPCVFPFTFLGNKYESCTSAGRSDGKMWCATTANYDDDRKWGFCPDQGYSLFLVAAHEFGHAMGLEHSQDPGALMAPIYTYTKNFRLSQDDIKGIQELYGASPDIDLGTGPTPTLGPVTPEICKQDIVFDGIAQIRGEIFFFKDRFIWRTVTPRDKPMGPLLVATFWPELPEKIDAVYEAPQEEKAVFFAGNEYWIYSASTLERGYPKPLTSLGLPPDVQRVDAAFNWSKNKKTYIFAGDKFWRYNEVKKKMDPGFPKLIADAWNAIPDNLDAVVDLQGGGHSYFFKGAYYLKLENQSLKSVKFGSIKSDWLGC

Chain of Stromelysin-1 (P08254 whole entry): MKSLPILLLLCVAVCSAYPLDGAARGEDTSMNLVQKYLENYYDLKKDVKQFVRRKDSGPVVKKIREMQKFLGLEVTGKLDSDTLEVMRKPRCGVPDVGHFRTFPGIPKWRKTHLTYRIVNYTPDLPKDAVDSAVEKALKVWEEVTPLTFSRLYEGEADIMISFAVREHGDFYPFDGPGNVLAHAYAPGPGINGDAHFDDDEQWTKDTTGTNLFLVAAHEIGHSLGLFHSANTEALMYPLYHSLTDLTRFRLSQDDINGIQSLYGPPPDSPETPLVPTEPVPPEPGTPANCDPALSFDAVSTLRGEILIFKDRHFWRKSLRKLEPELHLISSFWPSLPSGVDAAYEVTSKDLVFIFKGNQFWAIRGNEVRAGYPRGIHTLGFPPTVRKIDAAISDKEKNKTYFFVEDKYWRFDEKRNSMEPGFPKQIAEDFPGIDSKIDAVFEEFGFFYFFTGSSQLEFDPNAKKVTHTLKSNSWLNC

Q: Which Ki (Stromelysin-1) does the source give for `COc1ccc(S(=O)(=O)[C@H](CCCCc2ccccc2)[C@@H](C)C(=O)NO)cc1` here?
A: 500 nM

Q: What about the Ki (Interstitial collagenase) of the same compound?
A: 2000 nM

Q: What about the Ki [1] of the same compound?
A: 10 nM

Q: Which Ki (Stromelysin-1) does the source give for `COc1ccc(S(=O)(=O)C(CCCCc2ccccc2)C(C)C(=O)NO)cc1` (centres undefined) here?
A: 600 nM

Q: What about the Ki (Interstitial collagenase) of the same compound?
A: 2000 nM

Q: And the Ki [1]?
A: 60 nM

Q: With `COc1ccc(S(=O)(=O)C(C)(CCCCc2ccccc2)CC(=O)NO)cc1` (centres undefined) as the compound, how does the Ki (Stromelysin-1) read?
A: 1000 nM

Q: And the Ki (Interstitial collagenase)?
A: 2000 nM

Q: And the Ki [1]?
A: 50 nM

Q: Which Ki (Stromelysin-1) does the source give for `COc1ccc(S(=O)(=O)C(CC(=O)NO)Cc2ccccc2)cc1` (centres undefined) here?
A: 300 nM

Q: And the Ki (Interstitial collagenase)?
A: 1000 nM

Q: What about the Ki [1] of the same compound?
A: 20 nM

Q: Which Ki (Stromelysin-1) does the source give for `COc1ccc(S(=O)(=O)C(CCc2ccccc2)CC(=O)NO)cc1` (centres undefined) here?
A: 200 nM

Q: What about the Ki (Interstitial collagenase) of the same compound?
A: 4000 nM

Q: What about the Ki [1] of the same compound?
A: 30 nM

Q: Which Ki (Stromelysin-1) does the source give for `COc1ccc(S(=O)(=O)C(CCCCc2ccccc2)CC(=O)NO)cc1OC` (centres undefined) here?
A: > 10000 nM

Q: What about the Ki (Interstitial collagenase) of the same compound?
A: > 10000 nM

Q: What about the Ki [1] of the same compound?
A: > 10000 nM

Q: How did the Ki (Stromelysin-1) turn out when `COc1ccc(S(=O)(=O)C(CCCc2ccccc2)CC(=O)NO)cc1` (centres undefined) was run?
A: 600 nM

Q: And the Ki (Interstitial collagenase)?
A: 2000 nM

Q: What about the Ki [1] of the same compound?
A: 50 nM

Q: What does the source list for `COc1ccc(S(=O)(=O)C(CCCCc2ccccc2)CC(=O)NO)cc1` (centres undefined)?
A: Ki (Stromelysin-1): 700 nM; Ki (Interstitial collagenase): 5000 nM; Ki [1]: 20 nM
